Each structure is given as a SMILES string. Activity calls are given as the source filed them.

The target of test [1] is T1, Prostaglandin G/H synthase 1 (Ovis aries) (UniProt P05979).
T1 sequence (whole entry): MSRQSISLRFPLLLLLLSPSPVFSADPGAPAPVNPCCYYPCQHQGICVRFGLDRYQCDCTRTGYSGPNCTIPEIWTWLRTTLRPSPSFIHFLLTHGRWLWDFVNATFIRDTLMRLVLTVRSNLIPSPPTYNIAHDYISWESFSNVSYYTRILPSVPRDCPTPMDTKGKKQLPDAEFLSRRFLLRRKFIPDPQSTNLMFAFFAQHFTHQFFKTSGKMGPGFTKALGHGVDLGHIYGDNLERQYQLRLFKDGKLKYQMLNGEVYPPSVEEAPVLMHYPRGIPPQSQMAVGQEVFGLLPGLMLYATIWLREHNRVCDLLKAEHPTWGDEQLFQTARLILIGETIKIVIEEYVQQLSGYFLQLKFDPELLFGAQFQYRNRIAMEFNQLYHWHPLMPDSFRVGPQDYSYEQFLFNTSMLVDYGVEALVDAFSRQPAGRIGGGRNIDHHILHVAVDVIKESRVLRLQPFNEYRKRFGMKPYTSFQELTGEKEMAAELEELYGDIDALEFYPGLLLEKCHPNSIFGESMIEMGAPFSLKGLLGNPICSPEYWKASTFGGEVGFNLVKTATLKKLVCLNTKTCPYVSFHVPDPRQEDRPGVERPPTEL
The test is described as follows: Inhibition of ovine COX1 using arachidonic acid as substrate after 5 mins. In short, it runs like this:
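Oxygen-electrode assay at room temperature in 0.1 M Tris-HCl, pH 7.4, with 1 µM haematin, 2 mM phenol, 5 mM EDTA and 10 µM (final) arachidonic acid or 2-AG. Compound in EtOH was added and a 5 min baseline recorded. The reaction was started with ovine COX-1 or human recombinant COX-2 (200 U), and oxygen consumption was read in 10 s blocks. Means ± SEM, n = 3-4.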

The species named for the next test is Homo sapiens. As to the kind of experiment: Selectivity ratio of IC50 for FAAH T488A mutant (unknown origin) expressed in human HeLa cells after 2 hrs to IC50 for FAAH (unknown origin) expressed in human HeLa cells transfected with empty vector after 2 hrs. Type of test: cell-based.
In test [2] the target is T2, Fatty-acid amide hydrolase 1 (Rattus norvegicus) (UniProt P97612).
T2 sequence (whole entry): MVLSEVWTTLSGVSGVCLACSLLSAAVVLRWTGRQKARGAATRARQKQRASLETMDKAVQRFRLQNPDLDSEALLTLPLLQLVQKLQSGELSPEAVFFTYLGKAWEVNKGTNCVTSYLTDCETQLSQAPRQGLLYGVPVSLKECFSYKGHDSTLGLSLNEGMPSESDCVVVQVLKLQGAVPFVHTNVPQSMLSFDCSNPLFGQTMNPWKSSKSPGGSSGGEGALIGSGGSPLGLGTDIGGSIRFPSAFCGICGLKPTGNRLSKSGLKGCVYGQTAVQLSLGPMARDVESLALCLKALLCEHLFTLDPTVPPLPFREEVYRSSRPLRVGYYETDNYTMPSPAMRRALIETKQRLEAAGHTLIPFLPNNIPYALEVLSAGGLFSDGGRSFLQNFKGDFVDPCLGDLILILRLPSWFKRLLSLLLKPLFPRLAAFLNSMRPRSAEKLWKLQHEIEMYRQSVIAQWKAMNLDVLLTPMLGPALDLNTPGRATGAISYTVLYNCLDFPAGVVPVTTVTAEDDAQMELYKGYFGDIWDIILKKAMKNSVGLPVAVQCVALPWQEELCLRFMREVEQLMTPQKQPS
As to the kind of experiment: Reversible inhibition of rat brain FAAH at 0.2 to 2 uM using [3H]AEA as substrate preincubated for 60 mins followed by 20 fold compound dilution and subsequent substrate addition by liquid scintillation counting analysis. In short, it runs like this: (§1)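 Rat brain homogenate at 20-fold normal strength was preincubated with vehicle or compound for 60 min, then diluted 20-fold and assayed with [3H]AEA for 10 min at 37 °C. In parallel, compound was added to vehicle-preincubated aliquots at the post-dilution free concentrations and at the undiluted final concentrations. Tritium was counted after charcoal separation.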

The target in test [3] is T3, Fatty-acid amide hydrolase 1 (Mus musculus) (UniProt O08914).
T3 sequence (whole entry): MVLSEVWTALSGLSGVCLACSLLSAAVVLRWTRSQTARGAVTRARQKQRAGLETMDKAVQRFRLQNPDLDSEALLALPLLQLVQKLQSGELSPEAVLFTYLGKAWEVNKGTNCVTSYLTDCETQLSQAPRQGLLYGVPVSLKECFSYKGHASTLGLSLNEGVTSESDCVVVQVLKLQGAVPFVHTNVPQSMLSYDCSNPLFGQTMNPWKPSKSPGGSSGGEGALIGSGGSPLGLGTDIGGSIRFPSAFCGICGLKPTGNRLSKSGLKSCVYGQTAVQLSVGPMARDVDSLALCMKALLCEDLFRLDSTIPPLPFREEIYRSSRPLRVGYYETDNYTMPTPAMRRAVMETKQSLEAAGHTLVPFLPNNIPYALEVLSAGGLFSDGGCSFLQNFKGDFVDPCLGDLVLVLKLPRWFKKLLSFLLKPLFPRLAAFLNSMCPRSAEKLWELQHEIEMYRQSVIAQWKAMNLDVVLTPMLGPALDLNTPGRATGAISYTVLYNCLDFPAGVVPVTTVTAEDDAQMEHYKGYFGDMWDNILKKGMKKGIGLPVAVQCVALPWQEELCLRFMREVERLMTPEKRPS
The test is described as follows: Inhibition of B6CBAF1/J mouse brain FAAH using [3H]AEA as substrate after 10 mins in presence of N-(3-Chloropyridin-2-yl)-2-(4-((2-(trifluoromethyl)pyridin-4-yl)amino)phenyl)propanamide by Dixon plot analysis. The gist of the method:
(§2)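 Kinetic study in brain homogenate from male B6CBAF1/J mice (0.3 µg protein per assay). [3H]AEA hydrolysis ran for 10 min at 37 °C in Tris-EDTA buffer, pH 7.4, with the AEA:fatty acid-free BSA ratio held at 1:~4.5. Products were separated on charcoal and counted by scintillation. Competitive, mixed-type and non-competitive fits were compared by Akaike's criterion.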

For test [4], the target named is T2, Fatty-acid amide hydrolase 1 (Rattus norvegicus). As to the kind of experiment: Reversible inhibition of rat brain FAAH at 0.03 to 1 uM using [3H]AEA as substrate preincubated for 60 mins followed by 20 fold compound dilution and subsequent substrate addition by liquid scintillation counting analysis. The gist of the method:
as §1

For test [5] the target is unchanged. As to the kind of experiment: Reversible inhibition of rat brain FAAH at 0.03 to 1 uM using [3H]AEA as substrate preincubated for 60 mins followed by substrate addition by liquid scintillation counting analysis. In short, it runs like this: as §1
In test [6] the target is T3, Fatty-acid amide hydrolase 1 (Mus musculus). As to the kind of experiment: Inhibition of B6CBAF1/J mouse brain FAAH using [3H]AEA as substrate after 10 mins in presence of N-(3-Methylpyridin-2-yl)-2-(4-((2-(trifluoromethyl)pyridin-4-yl)amino)phenyl)propanamide by Dixon plot analysis. The gist of the method: as §2

In the case of `Cc1cccnc1NC(=O)C(C)c1ccc(Nc2ccnc(C(F)(F)F)c2)cc1` (configuration not stated), in test [1], the inhibition result is “inactive”. In addition, the Ratio IC50 in the test filed under Homo sapiens stood at 3.8. Moreover, the inhibition result in test [2] and in test [3] was “Active” each time.

As for `CC(C(=O)Nc1ncccc1Cl)c1ccc(Nc2ccnc(C(F)(F)F)c2)cc1` (configuration not stated), the inhibition entry in test [4], in test [5] and in test [6] was “Active” each time.

(Values after ChEMBL document CHEMBL4138113, “Novel propanamides as fatty acid amide hydrolase inhibitors” (Eur J Med Chem, 2017).)
